The values that follow come from ChEMBL document CHEMBL1134451, “Synthesis, cytotoxicity, and antitumor activity of copper(II) and iron(II) complexes of (4)N-azabicyclo[3.2.2]nonane thiosemicarbazones derived from acyl diazines” (J Med Chem, 2001).

Assay [1] relates to HT-29. As to the kind of experiment: Cytotoxic activity against colon adenocarcinoma (HT-29) cell line. The format is functional, cell-based, Homo sapiens. In short, it runs like this: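 HT-29 colon adenocarcinoma cells in McCoy's 5A with 10% FCS, glutamine and penicillin/streptomycin, about 10 000 cells/well. After a 4 h preincubation, cells were exposed to compound (DMSO up to 0.5% final) for 72 h at 37 °C, 5% CO2. Readout was SRB assay. IC50 from dose-response curves; mean of at least three independent experiments run in duplicate.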

The next assay concerns CCRF-CEM. The assay can be described thus: Cytotoxic activity against human acute lymphoblastic leukemia (CCRF-CEM) cell line. The class given is functional, cell-based.
A short description of assay [2]: Inhibition of cell proliferation in Burkitt's lymphoma cells. The class given is functional, cell-based, Homo sapiens.
Assay [3] is described as follows: (§1) Percentage of cells in G1 cell cycle phase of lymphoma cells after 48 hr treatment. The class given is functional, Homo sapiens.
Assay [4] in a line: (§2) Percentage of cells in S cell cycle phase of lymphoma cells after 48 hr treatment. The format is functional, Homo sapiens.
A short description of assay [5]: (§3) Percentage of cells in G1 cell cycle phase of lymphoma cells after 24 hr treatment. The class given is functional, Homo sapiens.
A short description of assay [6]: Inhibition of [14C]-cytidine incorporation into DNA in Burkitt''s lymphoma cells. The format is functional, cell-based, Homo sapiens. In short, it runs like this:
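Intact exponentially growing Burkitt's lymphoma cells, (1-2)×10^6/mL, incubated with compound at 37 °C for 90 min, then 0.7 μCi [14C]cytidine added. Cells TCA-precipitated and RNase-treated in Tris-HCl pH 8 for 2 h at 37 °C, then reprecipitated with TCA. Pellet dissolved in NaOH and counted by scintillation. IC50 is the mean of two experiments run in duplicate.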

Assay [7] can be described thus: (§4) Percentage of cells in S cell cycle phase of lymphoma cells after 24 hr treatment. The class given is functional, Homo sapiens.
Assay [8] can be described thus: (§5) Percentage of cells in G2-M cell cycle phase of lymphoma cells after 48 hr treatment. The format is functional, Homo sapiens.
A short description of assay [9]: Ratio of IC50 values was calculated by IC50 cytidine incorporation/IC50 cell proliferation. The format is functional. In short, it runs like this: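 Ratio of the [14C]cytidine-incorporation IC50 to the cell-proliferation IC50, both measured in Burkitt's lymphoma cells.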
Assay [10] can be described thus: (§6) Percentage of cells in G2-M cell cycle phase of lymphoma cells after 24 hr treatment. The format is functional, Homo sapiens.
A further assay deals with MCF7. As to the kind of experiment: Inhibition of cell proliferation of human breast MCF7X tumor xenograft in colony forming assay. The class given is functional, cell-based.
The next assay deals with PAXF546. As to the kind of experiment: Inhibition of cell proliferation of human pancreas PAXF546 tumor xenograft in colony forming assay. The format is functional, cell-based.
The next assay relates to LXFL 529. The assay can be described thus: Inhibition of cell proliferation of human lung large cell LXFL529 tumor xenograft in colony forming assay. The format is functional, cell-based.
For another assay, the system named is MEXF276L. As to the kind of experiment: Inhibition of cell proliferation of human melanoma MEXF276L tumor xenograft in colony forming assay. The format is functional, cell-based.
For a further assay, the system named is MEXF989. As to the kind of experiment: Inhibition of cell proliferation of human melanoma MEXF989 tumor xenograft in colony forming assay. The class given is functional, cell-based.
Another assay relates to PAXF736. As to the kind of experiment: Inhibition of cell proliferation of human pancreas PAXF736 tumor xenograft in colony forming assay. The format is functional, cell-based.
Another assay deals with CXF1103. The assay can be described thus: Inhibition of cell proliferation of human colon CXF1103 tumor xenograft in colony forming assay. The class given is functional, cell-based.
The subject of another assay is LXFS538. The assay can be described thus: Inhibition of cell proliferation of human lung small cell LXFS538 tumor xenograft in colony forming assay. The class given is functional, cell-based.
A further assay has as its system CXF280. As to the kind of experiment: Inhibition of cell proliferation of human colon CXF280 tumor xenograft in colony forming assay. The format is functional, cell-based.
The test system of the next assay is MX1. As to the kind of experiment: Inhibition of cell proliferation of human breast MXI tumor xenograft in colony forming assay. The format is functional, cell-based.
Assay [11] concerns HT-29. As to the kind of experiment: Inhibition of cell proliferation of human colon HT-29X tumor xenograft in colony forming assay. The class given is functional, cell-based.
For assay [12], the system named is lymphoma. The assay is described as §1. The note with it: Homo sapiens. The format is functional.
The test system of assay [13] is lymphoma. Described as §2. The class given is functional. The note with it: Homo sapiens.
Assay [14] relates to lymphoma. Described as §3. The format is functional. Particulars: Homo sapiens.
A short description of assay [15]: Mean IC50 value of the compound. The format is functional. In short, it runs like this: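 Geometric mean of clonogenic soft-agar IC50 values across the tumor xenografts tested: 10 raised to the mean of log IC50 over all xenografts.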
In assay [16] the test system is lymphoma. The description is as §4. The format is functional. Particulars: Homo sapiens.
Assay [17] relates to lymphoma. The assay is described as §5. Particulars: Homo sapiens. The format is functional.
The test system of assay [18] is lymphoma. The assay is described as §6. The note with it: Homo sapiens. The class given is functional.
The subject of the next assay is OVXF1023 cell line. The assay can be described thus: Inhibition of cell proliferation of human ovary OVXF1023 tumor xenograft in colony forming assay. The format is functional, cell-based, Female gonad.
In the next assay the test system is RXF 423. As to the kind of experiment: Inhibition of cell proliferation of human renal RXF423 tumor xenograft in colony forming assay. The class given is functional, cell-based.
In a further assay the test system is CXF158. As to the kind of experiment: Inhibition of cell proliferation of human colon CXF158 tumor xenograft in colony forming assay. The format is functional, cell-based.
The subject of another assay is OVXF1353 cell line. The assay can be described thus: Inhibition of cell proliferation of human ovary OVXF1353 tumor xenograft in colony forming assay. The format is functional, cell-based, Female gonad.

As to `C/C(=N\N=C(/S)N1CC2CCC(CC2)C1)c1ccncn1`, the half-inhibitory concentration (IC50) in the assay on HT-29 [1] (Homo sapiens, HT-29) was found to be 50 nM; in the assay on CCRF-CEM (Homo sapiens, CCRF-CEM), 20 nM.
For `C/C(=N\N=C(/S)N1CC2CCC(CC2)C1)c1cnccn1`, in that order: 11 nM and 11 nM.
As for `NC(=O)NO` [HYDROXYUREA], the 50% inhibitory concentration (IC50) in assay [2] (Homo sapiens) was 140000 nM; in assay [6], 37200 nM. Besides, the Activity in assay [3] was determined as 21.27%; in [4], 45.1%; in assay [5], 48.2%; in assay [7], 38.22%; in [8], 19.52%; in assay [10] it was 11.9%. Moreover, in [9], the IC50 ratio was 0.26.
For Copper(II) Complex, the IC50 is 1510 nM in the assay on HT-29 [1] (ht-29) and 300 nM with CCRF-CEM (ccrf-cem).
Regarding “N-[(1E)-1-(3-methylpyrazin-2-yl)ethylidene]-3-azabicyclo[3.2.2]nonane-3-carbohydrazonothioic acid.chloro Cu(II)complex [listing 1 of 2 here]”, the IC50 was 6 nM in assay [2]; 0.21 nM with MCF7; 0.56 nM with PAXF546; 180 nM in assay [6]; 6 nM in the assay on CCRF-CEM (ccrf-cem); below 0.1 nM with LXFL 529. Further, the IC50 in the assay on MEXF276L is 36 nM; in the assay with MEXF989, 3 nM; in the assay with PAXF736, below 0.1 nM; in the assay on CXF1103, below 0.1 nM; in the assay with LXFS538, 0.22 nM; with CXF280 it was below 0.1 nM. Besides, the IC50 was 5 nM in the assay on MX1 and 0.85 nM in the assay with HT-29 [11].
As to “N-[(1E)-1-(3-methylpyrazin-2-yl)ethylidene]-3-azabicyclo[3.2.2]nonane-3-carbohydrazonothioic acid.chloro Cu(II)complex [listing 2 of 2 here]”, the Activity in the assay with lymphoma [12] amounted to 49.3%; with lymphoma [13], 29.8%; in the assay on lymphoma [14], 51.9%; with lymphoma [16] it was 22.8%; with lymphoma [17], 9.81%; in the assay with lymphoma [18] it was 17%. This compound returned a Mean IC50 in assay [15] of 0.37 nM. Moreover, the IC50 ratio in assay [9] was 30.
For the compound “N-[(1E)-1-(5-methylpyrazin-2-yl)ethylidene]-3-azabicyclo[3.2.2]nonane-3-carbohydrazonothioic acid.chloro Cu(II)complex [listing 1 of 2 here]”, the IC50 was 10 nM with OVXF1023 cell line; 6 nM in assay [2]; 4 nM in the assay on HT-29 [1] (ht-29); below 0.1 nM in the assay on MCF7; 0.2 nM with PAXF546; 2970 nM in assay [6]. Further, the IC50 was 4 nM in the assay on RXF 423; 5 nM in the assay on CCRF-CEM (ccrf-cem); below 0.1 nM with LXFL 529; 0.13 nM in the assay on CXF158; 14 nM with MEXF276L; 0.7 nM with MEXF989. Further, the IC50 in the assay with PAXF736 is below 10 nM; in the assay on CXF1103, below 0.1 nM; in the assay with CXF280, below 0.1 nM; in the assay on MX1 it was 4 nM; with OVXF1353 cell line, 24 nM; in the assay on HT-29 [11] it was 1 nM.
Turning to “N-[(1E)-1-(5-methylpyrazin-2-yl)ethylidene]-3-azabicyclo[3.2.2]nonane-3-carbohydrazonothioic acid.chloro Cu(II)complex [listing 2 of 2 here]”, the Activity was found to be 52.7% in the assay with lymphoma [12]; 29.4% with lymphoma [13]; 53.1% with lymphoma [14]; 25.9% in the assay on lymphoma [16]; 17.7% in the assay on lymphoma [17]; 19.9% in the assay on lymphoma [18]. Moreover, the Mean IC50 in assay [15] stood at 0.37 nM. The IC50 ratio in [9] is 495.
On to “N-[(1E)-1-(6-methylpyridazin-3-yl)ethylidene]-3-azabicyclo[3.2.2]nonane-3-carbohydrazonothioic acid.chloro Cu(II)complex”, for which the IC50 was determined as 870 nM with HT-29 [1] (ht-29) and 130 nM with CCRF-CEM (ccrf-cem).
Consider “N-[(1E)-1-(6-methylpyrimidin-4-yl)ethylidene]-3-azabicyclo[3.2.2]nonane-3-carbohydrazonothioic acid.chloro Cu(II)complex [listing 1 of 2 here]”, for which the IC50 was 15 nM with OVXF1023 cell line; 4 nM with HT-29 [1] (ht-29); 0.2 nM with MCF7; 3 nM in the assay on PAXF546; 210 nM in [6]; 26 nM in the assay with RXF 423. Further, the half-maximal inhibitory concentration (IC50) with CCRF-CEM (ccrf-cem) was 10 nM; with LXFL 529, below 0.1 nM; in the assay with CXF158 it was 2 nM; with MEXF989 it was 0.84 nM; with PAXF736 it was 15 nM; in the assay on CXF1103, 0.11 nM. Besides, the half-inhibitory concentration (IC50) in the assay with CXF280 is 0.2 nM; with MX1 it was 14 nM; in the assay on OVXF1353 cell line it was 19 nM; with HT-29 [11], 5 nM.
“N-[(1E)-1-(6-methylpyrimidin-4-yl)ethylidene]-3-azabicyclo[3.2.2]nonane-3-carbohydrazonothioic acid.chloro Cu(II)complex [listing 2 of 2 here]”: the Activity was 59.2% in the assay with lymphoma [12]; 21.5% in the assay on lymphoma [13]; 64.5% with lymphoma [14]; 21.7% in the assay on lymphoma [16]; 11.4% with lymphoma [17]; 13.6% in the assay with lymphoma [18]. For the same compound, the Mean IC50 in assay [15] was determined as 1 nM. In addition, the IC50 ratio in assay [9] is 11.7.
“N-[(1E)-1-pyrazin-2-ylethylidene]-3-azabicyclo[3.2.2]nonane-3-carbohydrazonothioic acid.chloro Cu(II)complex”: the IC50 in the assay with HT-29 [1] (ht-29) and in the assay with CCRF-CEM (ccrf-cem) was below 10 nM each time.
Take “N-[(1E)-1-pyrimidin-4-ylethylidene]-3-azabicyclo[3.2.2]nonane-3-carbohydrazonothioic acid.chloro Cu(II)complex”: the IC50 in the assay on HT-29 [1] (ht-29) and in the assay on CCRF-CEM (ccrf-cem) was below 10 nM throughout.
